Data published in ChEMBL document CHEMBL4359867, “Design, synthesis and biological evaluation of novel 4-anilinoquinazoline derivatives as hypoxia-selective EGFR and VEGFR-2 dual inhibitors” (Eur J Med Chem, 2019).
Activity calls are given as the source filed them. No cut-off for these calls is given here.

How the values were obtained:
[1] = Cytotoxicity against human A549 cells assessed as inhibition of cell growth at 0.5 uM after 48 hrs under normoxic condition by CCk-8 assay relative to control; type: cell-based
In short: (§1)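 RPMI-1640 with 10% fetal calf serum. Compounds dissolved in DMSO. Hypoxia produced chemically with cobalt(II) chloride; normoxic wells received no CoCl2. Viability read by CCK-8 (WST-8) at 450 nm, and inhibition ratio calculated against untreated control.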

[2] = Cytotoxicity against human NCI-H446 cells assessed as inhibition of cell growth at 0.5 uM after 48 hrs under normoxic condition by CCk-8 assay relative to control; type: cell-based; in short: as §1
[3] = Toxicity in Balb/c mouse xenografted with human A549 cells assessed as reduction in body weight at 10 mg/kg, po measured up to 8 days; type: organism-based; details: in vivo, 192 h
In short: (§2)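 Male BALB/c-nu mice, 1 × 10^7 A549 cells implanted sc in the flank. Dosing began seven days after implantation: 10 mg/kg oral, daily for 17 days, 5 mice per group, with a vehicle control group. Tumour size measured daily by caliper, with body weight and clinical signs also recorded daily. TGI calculated from volume changes relative to starting volumes versus control.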

[4] = biological target: Epidermal growth factor receptor (Homo sapiens, UniProt P00533); assay: Inhibition of N-terminal GST-tagged human EGFR cytoplasmic domain (669 to 1210 residues) expressed in baculovirus expression system using FAM-22 peptide as substrate incubated for 10 mins followed by substrate addition by caliper method
Sequence of Epidermal growth factor receptor (P00533 whole entry, the tested form may be a part): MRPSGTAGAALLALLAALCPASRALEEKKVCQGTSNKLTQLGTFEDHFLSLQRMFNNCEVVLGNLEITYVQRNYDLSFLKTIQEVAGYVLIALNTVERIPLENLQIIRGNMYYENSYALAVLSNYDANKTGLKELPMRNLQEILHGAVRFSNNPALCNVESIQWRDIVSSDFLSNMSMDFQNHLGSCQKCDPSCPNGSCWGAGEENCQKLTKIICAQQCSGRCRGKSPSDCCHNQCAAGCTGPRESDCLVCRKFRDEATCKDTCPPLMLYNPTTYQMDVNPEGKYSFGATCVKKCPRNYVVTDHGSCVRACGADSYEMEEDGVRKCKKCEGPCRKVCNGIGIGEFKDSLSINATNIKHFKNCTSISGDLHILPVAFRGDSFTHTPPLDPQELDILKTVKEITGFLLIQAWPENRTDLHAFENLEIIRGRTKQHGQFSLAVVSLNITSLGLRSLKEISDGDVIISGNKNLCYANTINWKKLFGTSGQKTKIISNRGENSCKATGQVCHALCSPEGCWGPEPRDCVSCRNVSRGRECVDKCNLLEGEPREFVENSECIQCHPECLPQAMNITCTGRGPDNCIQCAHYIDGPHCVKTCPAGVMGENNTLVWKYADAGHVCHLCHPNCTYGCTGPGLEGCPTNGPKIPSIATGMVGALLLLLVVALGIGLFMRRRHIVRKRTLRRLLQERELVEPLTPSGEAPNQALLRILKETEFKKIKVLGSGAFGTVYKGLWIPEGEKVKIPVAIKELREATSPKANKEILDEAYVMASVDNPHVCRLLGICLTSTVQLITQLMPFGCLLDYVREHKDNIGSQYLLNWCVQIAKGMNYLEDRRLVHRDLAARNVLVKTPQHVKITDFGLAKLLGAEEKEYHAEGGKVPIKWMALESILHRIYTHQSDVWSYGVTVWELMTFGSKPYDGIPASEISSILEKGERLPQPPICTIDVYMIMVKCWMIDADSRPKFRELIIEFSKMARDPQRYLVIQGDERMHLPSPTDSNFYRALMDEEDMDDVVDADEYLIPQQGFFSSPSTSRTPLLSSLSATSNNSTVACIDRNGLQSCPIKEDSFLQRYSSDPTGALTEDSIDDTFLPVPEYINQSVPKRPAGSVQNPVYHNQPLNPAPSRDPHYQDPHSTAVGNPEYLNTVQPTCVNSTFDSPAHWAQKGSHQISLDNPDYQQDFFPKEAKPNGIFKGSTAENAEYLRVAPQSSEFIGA

[5] = biological target: Vascular endothelial growth factor receptor 2 (Homo sapiens, UniProt P35968); assay: Inhibition of N-terminal GST-tagged human VEGFR2 cytoplasmic domain (790 to 1356 residues) expressed in baculovirus expression system using FAM-22 peptide as substrate incubated for 10 mins followed by substrate addition by caliper method
Sequence of Vascular endothelial growth factor receptor 2 (P35968 whole entry, the tested form may be a part): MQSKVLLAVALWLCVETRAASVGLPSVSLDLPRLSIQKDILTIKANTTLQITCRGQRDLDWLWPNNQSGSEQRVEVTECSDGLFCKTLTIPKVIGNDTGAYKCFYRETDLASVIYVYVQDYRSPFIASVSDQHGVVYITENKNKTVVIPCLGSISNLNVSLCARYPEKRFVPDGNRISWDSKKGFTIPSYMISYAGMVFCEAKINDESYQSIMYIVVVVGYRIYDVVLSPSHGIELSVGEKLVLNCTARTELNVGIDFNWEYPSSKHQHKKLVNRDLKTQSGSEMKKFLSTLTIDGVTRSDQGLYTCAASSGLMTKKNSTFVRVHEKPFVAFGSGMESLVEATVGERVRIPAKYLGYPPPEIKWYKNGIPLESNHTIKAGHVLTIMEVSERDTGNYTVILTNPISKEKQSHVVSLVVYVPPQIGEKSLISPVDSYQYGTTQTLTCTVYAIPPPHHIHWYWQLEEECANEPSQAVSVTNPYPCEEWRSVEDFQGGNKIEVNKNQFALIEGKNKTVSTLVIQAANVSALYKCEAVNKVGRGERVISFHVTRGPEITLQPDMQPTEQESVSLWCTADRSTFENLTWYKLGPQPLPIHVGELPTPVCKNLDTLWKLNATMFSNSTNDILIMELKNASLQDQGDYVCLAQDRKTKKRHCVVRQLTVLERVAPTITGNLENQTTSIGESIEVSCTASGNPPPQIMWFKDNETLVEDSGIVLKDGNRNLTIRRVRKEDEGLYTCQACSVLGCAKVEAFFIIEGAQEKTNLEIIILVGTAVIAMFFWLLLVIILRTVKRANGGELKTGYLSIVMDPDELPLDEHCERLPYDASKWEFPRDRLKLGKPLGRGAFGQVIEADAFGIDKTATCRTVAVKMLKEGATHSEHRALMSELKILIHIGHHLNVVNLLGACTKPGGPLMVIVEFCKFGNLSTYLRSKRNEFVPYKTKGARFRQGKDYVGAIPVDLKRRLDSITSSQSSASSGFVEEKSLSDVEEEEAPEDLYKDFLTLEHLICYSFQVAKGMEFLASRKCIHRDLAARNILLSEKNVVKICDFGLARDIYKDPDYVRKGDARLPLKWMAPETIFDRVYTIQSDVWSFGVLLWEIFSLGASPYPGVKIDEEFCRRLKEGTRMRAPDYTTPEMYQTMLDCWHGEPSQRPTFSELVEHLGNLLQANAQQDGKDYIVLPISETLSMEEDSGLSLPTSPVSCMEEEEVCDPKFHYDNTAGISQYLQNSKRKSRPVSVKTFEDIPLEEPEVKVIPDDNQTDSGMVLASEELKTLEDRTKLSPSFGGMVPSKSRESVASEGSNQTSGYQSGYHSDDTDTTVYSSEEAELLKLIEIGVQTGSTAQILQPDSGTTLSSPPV
In short: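 Compounds (DMSO stocks 40 μM–0.2 nM, ten levels) tested in duplicate. Enzyme preincubated with compound 10 min at room temperature, then FAM-P22 peptide/ATP added and incubated at 28 °C. Stopped with EDTA-containing buffer. IC50 obtained by four-parameter Hill fit; staurosporine as reference.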

A549 [6] = assay: Antiproliferative activity against human A549 cells assessed as inhibition of cell growth at 0.5 uM after 48 hrs under hypoxic condition (200 uM CoCl2) by CCk-8 assay relative to control (reference value: 59.94%); type: functional; in short: as §1
NCI-H446 [7] = assay: Antiproliferative activity against human NCI-H446 cells assessed as hypoxic sensitive enhancement ratio in presence of Cocl2 under irradiation; type: functional
NCI-H446 [8] = assay: Antiproliferative activity against human NCI-H446 cells assessed as inhibition of cell growth at 0.5 uM in hypoxia condition (200 uM CoCl2) and under irradiation at 8 Gy for 24 hrs and measured after 24 hrs by CCK8 assay (reference value: 68.77%); type: functional
NCI-H446 [9] = assay: Antiproliferative activity against human NCI-H446 cells assessed as hypoxic sensitive enhancement ratio in presence of CoCl2; type: functional
A549 [10] = assay: Antiproliferative activity against human A549 cells assessed as inhibition of cell growth at 0.5 uM in hypoxia condition (200 uM CoCl2) and under irradiation at 8 Gy for 24 hrs and measured after 24 hrs by CCK8 assay (reference value: 64.135%); type: functional
NCI-H446 [11] = assay: Antiproliferative activity against human NCI-H446 cells assessed as inhibition of cell growth at 0.5 uM after 48 hrs under hypoxic condition (200 uM CoCl2) by CCk-8 assay relative to control (reference value: 65.84%); type: functional; in short: as §1
A549 [12] = assay: Antiproliferative activity against human A549 cells assessed as hypoxic sensitive enhancement ratio in presence of CoCl2; type: functional
A549 [13] = assay: Antiproliferative activity against human A549 cells assessed as hypoxic sensitive enhancement ratio in presence of Cocl2 under irradiation; type: functional
A549 [14] = assay: Antitumour activity against human A549 cells xenografted in Balb/c mouse assessed as tumour growth inhibition at 10 mg/kg, po administered daily and mesured at day 17 relative to control; type: functional; details: 408 h, read-out: TGI; in short: as §2
A549 [15] = assay: Antitumour activity against human A549 cells xenografted in Balb/c mouse assessed as increase in tumour volume at 10 mg/kg, po administered daily and mesured after 7 days; type: functional, organism-based; in short: as §2

SMILES	inhibition at 48 h, 0.5 µM [1]	inhibition at 48 h, 0.5 µM [2]	IC50 [4]	IC50 [5]	inhibition (INH) (A549 [6])	inhibition (INH) (NCI-H446 [8])	inhibition (INH) (A549 [10])	inhibition (INH) (NCI-H446 [11])	also measured
COc1cc2c(Nc3ccc(Br)cc3F)ncnc2cc1OCC1CCN(C)CC1 [VANDETANIB]	21.1%	25.6%	–	–	–	–	–	–	Activity [3]: Toxic
COc1cc2c(Nc3cccc(F)c3)ncnc2cc1OCCOCCNC(=O)Cn1cnc([N+](=O)[O-])n1	–	–	0.00311 µM	1.2 µM	–	–	–	–	–
COc1cc2c(Nc3ccc(Br)cc3F)ncnc2cc1OCCNC(=O)Cn1cnc([N+](=O)[O-])n1	14.9%	16.8%	0.0436 µM	0.0868 µM	72.99%	79.03%	80.3%	76.34%	Ratio (NCI-H446 [7]): 0.85; Ratio (NCI-H446 [9]): 1.07; Ratio (A549 [12]): 1.19; Ratio (A549 [13]): 0.9
COc1cc2c(Nc3ccc(C)c(Br)c3)ncnc2cc1OCCOCCNC(=O)Cn1cnc([N+](=O)[O-])n1	5.48%	18.6%	0.00037 µM	0.407 µM	65.39%	80.1%	69.18%	77.71%	Ratio (NCI-H446 [7]): 0.86; Ratio (NCI-H446 [9]): 1.08; Ratio (A549 [12]): 1.15; Ratio (A549 [13]): 0.8
COc1cc2c(Nc3ccc(C)c(Br)c3)ncnc2cc1OCCNC(=O)Cn1cnc([N+](=O)[O-])n1	–	–	0.0185 µM	0.184 µM	–	–	–	–	–
COc1cc2c(Nc3ccc(Br)cc3F)ncnc2cc1OCC1CCN(C(=O)Cn2cncc2[N+](=O)[O-])CC1	–	–	0.00323 µM	0.0271 µM	–	–	–	–	–
COc1cc2/c(=N/c3ccc(Br)cc3F)nc[nH]c2cc1OCC1CCN(C)CC1 [VANDETANIB]	–	–	–	–	67.26%	82.02%	81.44%	77.67%	inhibition in vivo at 10 mg/kg (A549 [14]): 62.1%; Activity (A549 [15]): Active
COc1cc2c(Nc3ccc(F)c(F)c3)ncnc2cc1OCCOCCOCCNC(=O)Cn1cnc([N+](=O)[O-])n1	–	–	0.02 µM	1.88 µM	–	–	–	–	–
